ChEMBL document CHEMBL4190195, “Bioactive Glycosides from the Twigs of Litsea cubeba” (J Nat Prod, 2017)
Calls of active or inactive are those of the source. The calls are words filed in the database; no cut-off is given here.

Tests used:
HepG2 = experiment: Cytoprotection against 8 mM acetaminophen-induced human HepG2 cells assessed as cell viability at 10 uM after 24 hrs by MTT assay (reference value: 0 +/- 2%); type: functional; settings: in the assay text read “after 48 hrs” for “after 24 hrs”
Procedure, shortened: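 HepG2 cells seeded at 1.5 × 10^4 cells/well in DMEM and grown 24 h at 37 °C, 5% CO2. Compound (10 μM) then added together with 8 mM acetaminophen; bicyclol 10 μM plus 8 mM acetaminophen served as reference. Cultured 48 h, then 0.5 mg/mL MTT for 4 h, formazan OD read at 570 nm. Mean ± SD of four independent experiments; Student's t-test.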

Histone deacetylase 1 = Histone deacetylase 1 (Homo sapiens, UniProt Q13547); experiment: Inhibition of HDAC1 (unknown origin) using H3(1 to 21)K9 after 60 mins by fluorescence assay
A549 = experiment: Cytotoxicity against human A549 cells assessed as growth inhibition at 10 uM after 72 hrs by coulter counting method; type: functional, cell-based
Peritoneal macrophage = experiment: Inhibition of LPS-induced TNFalpha secretion in C57BL6J mouse peritoneal macrophages at 10 uM after 24 hrs; type: functional, cell-based
HCT-8 = experiment: Cytotoxicity against human HCT8 cells assessed as growth inhibition at 10 uM after 72 hrs by coulter counting method; type: functional, cell-based
A2780 = experiment: Cytotoxicity against human A2780 cells assessed as growth inhibition at 10 uM after 72 hrs by coulter counting method; type: functional, cell-based
BGC-823 = experiment: Cytotoxicity against human BGC823 cells assessed as growth inhibition at 10 uM after 72 hrs by coulter counting method; type: functional, cell-based
Bel-7402 = experiment: Cytotoxicity against human Bel7402 cells assessed as growth inhibition at 10 uM after 72 hrs by coulter counting method; type: functional, cell-based

Histone deacetylase 1, sequence (Q13547 whole entry): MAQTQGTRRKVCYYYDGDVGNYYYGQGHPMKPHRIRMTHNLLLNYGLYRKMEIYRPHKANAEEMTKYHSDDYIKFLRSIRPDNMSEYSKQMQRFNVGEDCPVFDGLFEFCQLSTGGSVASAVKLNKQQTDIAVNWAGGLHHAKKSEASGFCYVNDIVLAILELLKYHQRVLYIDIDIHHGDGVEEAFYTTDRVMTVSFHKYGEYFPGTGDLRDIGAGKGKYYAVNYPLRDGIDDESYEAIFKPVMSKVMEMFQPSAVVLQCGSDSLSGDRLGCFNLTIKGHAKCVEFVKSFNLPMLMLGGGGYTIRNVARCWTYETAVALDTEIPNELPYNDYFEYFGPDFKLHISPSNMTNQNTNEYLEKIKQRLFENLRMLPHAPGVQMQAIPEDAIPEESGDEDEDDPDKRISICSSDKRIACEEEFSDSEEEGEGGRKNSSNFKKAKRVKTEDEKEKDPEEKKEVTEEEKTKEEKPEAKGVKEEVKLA

COc1cc([C@H]2Oc3c(OC)cc(CCCO)cc3[C@@H]2CO[C@@H]2O[C@H](CO[C@@H]3O[C@@H](C)[C@H](O)[C@@H](O)[C@H]3O)[C@@H](O)[C@H](O)[C@H]2O)ccc1O was tested, and the Activity (HepG2) was 37.4%.

With COc1cc([C@H]2Oc3c(OC)cc(CCCO)cc3[C@@H]2CO)ccc1O[C@@H]1O[C@H](CO)[C@@H](O)[C@H](O)[C@H]1O the Activity (HepG2) was 38.4%, the IC50 (Histone deacetylase 1) was 3.6 µM and the “growth inhibition (GI)” value (A549) was “inactive”. The inhibition (Peritoneal macrophage) was “inactive”, the “growth inhibition (GI)” value (HCT-8) was “inactive” and the “growth inhibition (GI)” value (A2780) was “inactive”. For the same molecule, the “growth inhibition (GI)” value (BGC-823) was “inactive” and the “growth inhibition (GI)” value (Bel-7402) was “inactive”.

With CCC(=O)c1cc(OC)c(O[C@@H]2O[C@H](CO[C@@H]3O[C@@H](C)[C@H](O)[C@@H](O)[C@H]3O)[C@@H](O)[C@H](O)[C@H]2O)c(OC)c1 the Activity (HepG2) was 37.6%.

With COc1cc([C@H]2Oc3c(OC)cc(/C=C/CO[C@@H]4O[C@H](CO)[C@@H](O)[C@H](O)[C@H]4O)cc3[C@@H]2CO)ccc1O[C@@H]1O[C@H](CO)[C@@H](O)[C@H](O)[C@H]1O the Activity (HepG2) was 46%.

COc1cc([C@H]2Oc3c(OC)cc(/C=C/CO[C@@H]4O[C@H](CO)[C@@H](O)[C@H](O)[C@H]4O)cc3[C@@H]2CO)cc(OC)c1O[C@@H]1O[C@H](CO)[C@@H](O)[C@H](O)[C@H]1O showed an Activity (HepG2) of 30.5%.

COC(=O)c1cc(OC)c2c(c1-c1c(CO)cc(OC)c3c1OCO3)OCO2 [BICYCLOL] was tested, and the Activity (HepG2) was 34.8%.

COc1cc([C@@H](O)[C@H](CO)Oc2c(OC)cc(CCC(C)O)cc2OC)cc(OC)c1O[C@@H]1O[C@H](CO)[C@@H](O)[C@H](O)[C@H]1O (some centres not stated) was tested, and the Activity (HepG2) was 38.9%.

In the case of O=C(O)/C=C\c1cc2ccoc2cc1O[C@@H]1O[C@H](CO)[C@@H](O)[C@H](O)[C@H]1O, the IC50 (Histone deacetylase 1) is reported as 4.6 µM, the “growth inhibition (GI)” value (A549) is reported as “inactive” and the inhibition (Peritoneal macrophage) is reported as “inactive”. The “growth inhibition (GI)” value (HCT-8) was “inactive”, the “growth inhibition (GI)” value (A2780) was “inactive” and the “growth inhibition (GI)” value (BGC-823) was “inactive”. For the same molecule, the “growth inhibition (GI)” value (Bel-7402) was “inactive”.

Work on COc1cc([C@H]2Oc3c(OC)cc(CCCO)cc3[C@@H]2CO)cc(OC)c1O[C@@H]1O[C@H](CO)[C@@H](O)[C@H](O)[C@H]1O yielded an Activity (HepG2) of 31.2%.
